SMILES strings stand for the structures.

For series [1] the following is noted: phase I single-ascending and multiple-ascending dose studies; cited from earlier work.
For series [2], the target named is CYP2C9 (Homo sapiens, UniProt P11712). Kind of series: CYP inhibition in human liver microsomes. It is filed as in vitro ADME. The note with it: up to 50 μM. In a few lines:
(§1)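 Reversible inhibition: test compound pre-incubated 10 min at 37°C with pooled human liver microsomes plus an isoform-selective probe substrate. Reaction started with NADPH (1.3 mM), then quenched with 3% formic acid in acetonitrile containing internal standard. CYP-specific metabolite formation measured by LC-MS/MS. Activity expressed as % control = (peak area ratio with compound / without compound) × 100.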

Series [3] addresses CYP2C19 (Homo sapiens, UniProt P33261). Kind of series: CYP inhibition in human liver microsomes. It is filed as in vitro ADME. The note with it: up to 15 μM. In a few lines: as §1
Series [4] addresses T1, OATP1B1 (Homo sapiens, UniProt Q9Y6L6).
T1 sequence (Q9Y6L6 1-691): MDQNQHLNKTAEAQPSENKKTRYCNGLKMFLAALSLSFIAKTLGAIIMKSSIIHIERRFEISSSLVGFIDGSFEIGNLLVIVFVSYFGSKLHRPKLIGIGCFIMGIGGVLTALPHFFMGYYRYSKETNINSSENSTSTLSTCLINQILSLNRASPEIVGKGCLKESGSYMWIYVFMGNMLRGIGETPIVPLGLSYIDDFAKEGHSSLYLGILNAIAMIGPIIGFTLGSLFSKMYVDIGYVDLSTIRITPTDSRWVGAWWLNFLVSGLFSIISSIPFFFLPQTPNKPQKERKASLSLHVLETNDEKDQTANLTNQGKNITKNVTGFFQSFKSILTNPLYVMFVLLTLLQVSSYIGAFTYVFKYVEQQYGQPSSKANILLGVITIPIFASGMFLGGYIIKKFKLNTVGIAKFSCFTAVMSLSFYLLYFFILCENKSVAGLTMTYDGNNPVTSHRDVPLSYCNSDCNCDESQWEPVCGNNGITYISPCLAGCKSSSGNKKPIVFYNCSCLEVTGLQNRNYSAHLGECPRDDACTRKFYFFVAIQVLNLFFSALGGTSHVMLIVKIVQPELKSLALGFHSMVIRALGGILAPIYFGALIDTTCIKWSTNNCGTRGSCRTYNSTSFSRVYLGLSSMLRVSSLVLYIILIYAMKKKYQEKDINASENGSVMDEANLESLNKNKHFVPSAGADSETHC
As to the kind of experiment: Inhibition of OATP1B1-mediated E217ßG uptake in HEK293 cells. It is filed as in vitro ADME.

In series [5] the test system is CYP3A. As to the kind of experiment: Reversible CYP3A inhibition in human liver microsomes. In kind it is in vitro ADME. The note with it: MDZ and testosterone as probe substrates. In a few lines:
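Test compound was pre-incubated for 10 min at 37°C with pooled human liver microsomes containing an isoform-selective substrate. Metabolite formation was expressed as % control activity, calculated as the peak area ratio with compound divided by the peak area ratio without compound, ×100.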

Series [6] has as its target T2, CYP1A2 (Homo sapiens, UniProt P05177).
T2 sequence (P05177 1-516): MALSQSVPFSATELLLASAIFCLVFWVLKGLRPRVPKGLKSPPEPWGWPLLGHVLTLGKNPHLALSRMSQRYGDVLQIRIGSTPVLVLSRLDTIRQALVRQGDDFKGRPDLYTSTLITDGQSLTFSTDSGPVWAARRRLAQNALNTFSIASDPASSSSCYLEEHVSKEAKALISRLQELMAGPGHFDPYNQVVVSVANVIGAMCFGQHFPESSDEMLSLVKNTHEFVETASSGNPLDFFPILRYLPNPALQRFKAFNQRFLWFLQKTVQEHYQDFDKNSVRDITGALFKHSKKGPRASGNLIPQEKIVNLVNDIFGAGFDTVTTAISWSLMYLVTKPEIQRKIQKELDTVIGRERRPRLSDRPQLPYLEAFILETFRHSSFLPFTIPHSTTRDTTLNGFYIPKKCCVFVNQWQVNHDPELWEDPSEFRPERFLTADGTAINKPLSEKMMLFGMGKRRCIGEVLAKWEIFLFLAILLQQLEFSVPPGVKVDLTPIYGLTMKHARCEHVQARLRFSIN
As to the kind of experiment: CYP inhibition in human liver microsomes. In kind it is in vitro ADME. The note with it: up to 50 μM. An outline of the steps:
as §1

Series [7] has as its target CYP2D6 (Homo sapiens, UniProt P10635). As to the kind of experiment: CYP inhibition in human liver microsomes. It is filed as in vitro ADME. The settings on record: up to 15 μM.

Chain of CYP2C19 (P33261 whole entry): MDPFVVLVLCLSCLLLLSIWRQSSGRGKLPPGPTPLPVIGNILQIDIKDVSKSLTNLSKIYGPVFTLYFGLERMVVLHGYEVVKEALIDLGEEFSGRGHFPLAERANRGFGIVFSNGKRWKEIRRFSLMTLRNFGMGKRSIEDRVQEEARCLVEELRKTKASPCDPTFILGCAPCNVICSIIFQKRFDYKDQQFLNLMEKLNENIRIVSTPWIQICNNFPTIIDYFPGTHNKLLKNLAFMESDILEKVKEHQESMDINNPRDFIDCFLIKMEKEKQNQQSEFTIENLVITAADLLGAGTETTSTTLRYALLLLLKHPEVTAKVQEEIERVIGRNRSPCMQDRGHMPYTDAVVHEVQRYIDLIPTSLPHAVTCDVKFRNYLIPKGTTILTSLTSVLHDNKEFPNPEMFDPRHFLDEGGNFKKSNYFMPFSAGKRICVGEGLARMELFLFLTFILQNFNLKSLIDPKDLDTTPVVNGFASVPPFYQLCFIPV
Chain of CYP2D6 (P10635 whole entry): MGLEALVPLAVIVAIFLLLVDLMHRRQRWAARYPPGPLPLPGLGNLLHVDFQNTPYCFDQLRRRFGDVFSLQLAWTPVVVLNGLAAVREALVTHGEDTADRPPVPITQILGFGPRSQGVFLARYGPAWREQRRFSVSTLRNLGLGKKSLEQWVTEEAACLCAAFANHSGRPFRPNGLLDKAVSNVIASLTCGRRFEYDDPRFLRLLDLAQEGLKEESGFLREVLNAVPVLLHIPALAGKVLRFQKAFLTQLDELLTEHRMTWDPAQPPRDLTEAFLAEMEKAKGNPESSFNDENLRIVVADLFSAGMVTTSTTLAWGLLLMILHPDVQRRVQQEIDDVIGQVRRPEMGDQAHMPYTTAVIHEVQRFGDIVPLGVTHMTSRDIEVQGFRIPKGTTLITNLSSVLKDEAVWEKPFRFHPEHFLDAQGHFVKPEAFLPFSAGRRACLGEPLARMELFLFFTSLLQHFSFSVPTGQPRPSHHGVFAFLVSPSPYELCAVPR
Chain of CYP2C9 (P11712 whole entry, canonical isoform): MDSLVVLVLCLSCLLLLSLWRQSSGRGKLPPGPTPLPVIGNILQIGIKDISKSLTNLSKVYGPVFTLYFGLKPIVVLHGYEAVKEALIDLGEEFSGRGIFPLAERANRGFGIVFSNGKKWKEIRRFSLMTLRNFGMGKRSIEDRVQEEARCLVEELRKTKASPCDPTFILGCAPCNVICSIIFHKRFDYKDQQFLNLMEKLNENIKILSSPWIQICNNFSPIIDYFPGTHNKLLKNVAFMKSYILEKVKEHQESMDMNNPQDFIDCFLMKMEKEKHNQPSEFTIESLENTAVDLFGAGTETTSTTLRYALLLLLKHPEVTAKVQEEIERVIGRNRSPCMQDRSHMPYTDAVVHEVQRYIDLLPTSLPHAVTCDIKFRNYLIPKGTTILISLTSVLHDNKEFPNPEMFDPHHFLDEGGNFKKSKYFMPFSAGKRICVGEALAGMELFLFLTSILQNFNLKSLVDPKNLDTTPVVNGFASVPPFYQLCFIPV

In the case of `C[C@H]1CN(C2COC2)CCN1c1ccc(Nc2cc(-c3ccnc(N4CCn5c(cc6c5CC(C)(C)C6)C4=O)c3CO)cn(C)c2=O)nc1` [fenebrutinib], the “terminal half-life (t1/2)” value in series [1] is listed as 4−10 hours. For the same compound, the “reversible or time-dependent inhibition of CYP2C9” value in series [2] is recorded as “No reversible or time‐dependent inhibition”. In addition, the “reversible or time-dependent inhibition of CYP2C19” value in series [3] is recorded as “No reversible or time‐dependent inhibition”. The half-maximal inhibitory concentration (IC50) in series [4] is 19.7 µM. Further, in series [4] (human, HEK293 cells stably expressing human OATP1B1, pH 7.4, probe E217ßG (1 μM)), the inhibition at 30 μM turned out to be 62.8%. The “reversible CYP3A inhibition” value in series [5] was “no reversible CYP3A inhibition”. Also, the “reversible or time-dependent inhibition of CYP1A2” value in series [6] is “No reversible or time‐dependent inhibition”. Further, in series [7], the “reversible or time-dependent inhibition of CYP2D6” value is reported as “No reversible or time‐dependent inhibition”.

Values taken from article PMC6977399 (Clinical Pharmacology and Therapeutics, 2019).
